Source: PubChem BioAssay (several laboratories)
NR2E3 ag-1: inhibitors of NR2E3-RetCOR corepressor binding, primary screen, NR2E3 agonist project, biochemical, TR-FRET, GST-NR2E3, biotin-RetCOR. Photoreceptor-specific nuclear receptor (Homo sapiens), Q9Y5X4. 1536-well. inhibition of corepressor binding, % at 4.78 µM. 0.12% of 320,000 active;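 active means percent inhibition above the cutoff of mean plus 3 SD of all tested compounds, set per screening campaign, cut at about 20% in these data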
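Material: NR2E3–RetCOR corepressor complex / Incubation: Compound–protein incubation for 5 h at 4 °C / Dosing: compound at 4.8 µM, single dose / Detection: time-resolved FRET / Benchmarks: high control biotin, low control 0.6% DMSO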
Rev-erbA mod: modulators of Rev-erb alpha DNA binding, primary screen, biochemical, FITC-DNA, fluorescence polarization, uHTS; Nuclear receptor subfamily 1 group D member 1 (Homo sapiens), P20393; Rev-erbα–FITC-DNA binding, 90 min; activity, % at 10 µM; 0.79% of 370,000 active;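 active means activity above about 14%, limit read from the data; passing the limit was not always enough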
PG9 binder: binders of HIV-1 gp120 antibody PG9, primary screen, biochemical, TR-FRET. TR-FRET gp120-PG9 antibody binding. 0.43% of 360,000 active. HIV-1 gp120 / PG9 antibody interaction. inhibition, % at 6.7 µM; in the data active means inhibition above about 8.5%
NR2E3 ag-2: NR2E3 agonists in two-hybrid cells, primary screen, cell-based, luminescence, CHO-S, Gal4-NCOR/VP16-NR2E3 | luciferase | inhibition of corepressor binding, % at 3.98 µM | 0.35% of 360,000 active | AID 602229, 2012;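 active means inhibition above the mean of all tested compounds plus 3 SD, cut at about 70% in these data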;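 further: higher means lower luciferase signal from less NR2E3 corepressor binding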
Neddylation inh: inhibitors of cullin neddylation, primary screen, biochemical, TR-FRET, uHTS, NAE and Ubc12; AID 651699, 2012; 0.58% of 360,000 active; NEDD8-conjugating enzyme Ubc12 (Homo sapiens) + NEDD8-activating enzyme E1 regulatory …; calls only at 25 µM; in the data active means inhibition above about 36%
Target sequence (P61081 whole entry, looked up): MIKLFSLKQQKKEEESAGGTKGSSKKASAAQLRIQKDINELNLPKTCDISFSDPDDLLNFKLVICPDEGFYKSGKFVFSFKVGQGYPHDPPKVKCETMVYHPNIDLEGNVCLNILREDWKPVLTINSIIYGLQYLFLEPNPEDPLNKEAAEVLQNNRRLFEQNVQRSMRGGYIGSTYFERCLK
Target sequence (Q13564 whole entry, looked up): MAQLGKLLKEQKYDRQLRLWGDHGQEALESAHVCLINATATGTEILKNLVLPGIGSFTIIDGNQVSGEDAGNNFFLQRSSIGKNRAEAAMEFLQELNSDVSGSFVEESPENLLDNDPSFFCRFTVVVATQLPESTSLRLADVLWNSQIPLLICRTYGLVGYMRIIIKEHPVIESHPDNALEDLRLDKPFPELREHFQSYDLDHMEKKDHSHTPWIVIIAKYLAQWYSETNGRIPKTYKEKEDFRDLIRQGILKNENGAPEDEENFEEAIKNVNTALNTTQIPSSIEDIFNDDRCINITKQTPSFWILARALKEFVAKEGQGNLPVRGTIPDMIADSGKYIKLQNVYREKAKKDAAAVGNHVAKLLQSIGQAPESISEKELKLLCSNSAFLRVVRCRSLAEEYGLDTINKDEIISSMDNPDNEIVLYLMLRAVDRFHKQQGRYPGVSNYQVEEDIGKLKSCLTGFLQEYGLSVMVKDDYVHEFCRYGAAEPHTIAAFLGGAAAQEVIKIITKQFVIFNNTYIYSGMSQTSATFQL
Neddyl inh conf: blockade of NEDD8 conjugation to cullin – biochemical, TR-FRET, single concentration, confirmation. shares compounds with Neddylation inh. calls only at 25 µM. 13% of 1,800 active. TR-FRET cullin neddylation biochemical assay; in the data active means inhibition above about 40%;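 further: neddylation substrate is the cullin 1 ring ligase complex with SKP2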
Calls only; . = inactive; / = no result shown; + = active, no number. A selection: hits, their analogues and other compounds. The true share with any hit is near 2%.

SMILES	NR2E3 ag-1	Rev-erbA mod	PG9 binder	NR2E3 ag-2	Neddylation inh	Neddyl inh conf
CCCCCNC(=O)C(c1ccnc2ccccc12)n1c(=O)c(-c2ccccc2)nc2ccccc21 (stereo not given)	/	.	.	/	.	/
O=C(CC[C@H]1O[C@@H](n2cnc3c(NC(=O)c4ccccc4)ncnc32)[C@H](O)[C@@H]1O)NCc1ccc(OC(F)(F)F)cc1	/	.	.	.	.	/
O=C(CCCCCNc1nc(=S)[nH]c2ccccc12)NCCc1ccccc1	.	.	.	.	.	/
COC(=O)C1CCN(Cc2cn(-c3ccccc3)nc2-c2ccc3c(c2)OCO3)CC1	.	.	.	.	+	.
O=C(c1ccccc1)N1CCN(c2ccc(N3CCOCC3)nn2)CC1	.	.	.	.	+	/
O=C(Nc1ccccc1F)c1cc(-c2ccco2)nc2ccccc12	.	.	.	.	+	/
C/C(=C\CNc1ncnc2nc[nH]c12)CO	.	.	.	.	.	/
COc1cc(NC(=O)c2cnn3c(C)cc(C)nc23)cc(OC)c1OC	/	.	/	/	/	/
CC(=O)N1CCN(C2=NC(=O)N(c3ccc(Br)cc3)C(=O)C2)CC1	/	.	/	/	/	/
CCCc1cc(-n2ccnc2C)n2c(nc3ccccc32)c1C#N	.	.	.	.	+	.
C=CCNC(=S)/N=c1/ccccn1CCC	.	.	.	.	+	.
CN(CCOc1ccc(Cl)cc1)C(=O)c1cc(-c2ccco2)nc2ccccc12	.	.	.	.	+	/
O=C(c1cscn1)N1CCC(Oc2cccnc2)CC1	/	.	/	/	/	/
CCCn1c(C)cc(/C=C(\C#N)C(=O)OCC(=O)Nc2cccc(S(N)(=O)=O)c2)c1C	.	.	.	.	+	.
CCOC(=O)/C(O)=C(\C#N)c1nc2ccccc2[nH]1	.	.	.	.	+	/
CN(C)c1ccc2c(=O)c3ccccc3oc2n1	/	.	.	.	+	.
COc1ccc(C(CC(=O)N2CCCCC2)c2c(OC)cc(OC)c3ccc(=O)oc23)cc1 (stereo not given)	.	.	.	.	+	+
CCN(CC)C(=O)C1=C(C)N(CCCOC)C(=O)C(CC(=O)NC2CCCCC2)C1 (stereo not given)	/	.	.	.	.	/
CCC(=O)c1cn(CC(=O)Nc2ccccc2F)c2ccccc12	.	.	.	.	.	/
O=C(COc1ccc2ccc(=O)oc2c1)Nc1ccc(N2CCCCC2)cc1	.	.	.	.	+	/
O=C(Cc1ccc(Cl)cc1)NNC(=S)NC(=O)c1cccs1	.	.	.	.	+	.
CC(=O)Nc1cccc(NC(=O)CSc2nnc3ccc(-c4ccccn4)nn23)c1	.	.	.	.	.	/
O=c1c[n+]([O-])c2ccccc2n1OCc1c(F)cccc1F	.	.	.	.	+	+
Cn1nccc1C(=O)OCC(=O)Nc1ccccc1Cl	/	.	.	.	.	/
CCCCN(CC)CCCNC(=O)c1cc2c(=O)n(C)c3ccccc3c2n1C	.	.	.	.	+	.
SMILES	NR2E3 ag-1	Rev-erbA mod	PG9 binder	NR2E3 ag-2	Neddylation inh	Neddyl inh conf
COc1cccc(/C=C2/NC(=O)N(CC(=O)Nc3ccc(C)cc3)C2=O)c1OCc1cccc(C(=O)O)c1	.	.	.	.	+	/
O=C(NCc1cccs1)c1ccc2sc(COCCO)nc2c1	/	.	.	.	.	/
O=C(c1cc(Cl)cc(Cl)c1)N1CC[C@H]2[C@H](CCCN2Cc2ccccc2)C1	/	.	/	/	/	/
O=C(c1cccs1)N1CCN(S(=O)(=O)c2cccc(Cl)c2Cl)CC1	/	.	.	.	.	/
Cc1sc2nc(C(C)(C)C)oc(=O)c2c1C	.	.	/	.	.	/
O=C(CSc1ccc2nnc(-c3cccnc3)n2n1)Nc1ccccc1C(F)(F)F	.	.	.	.	+	/
COc1cc(OC)cc(C2=Cc3ccccc3C(CC(=O)c3ccco3)N2c2ccc(-c3cccnc3)cc2)c1 (stereo not given)	/	.	.	.	.	/
